# Data taken from ChEMBL document CHEMBL1124368 (J Med Chem, 1989).
# What was measured:
# [1] = target: T1, Dihydrofolate reductase (Rattus norvegicus, UniProt Q920D2); test: In vitro inhibitory concentration against rat liver dihydrofolate reductase(DHFR); details: read-out: I50
# T1 sequence (Q920D2 whole entry): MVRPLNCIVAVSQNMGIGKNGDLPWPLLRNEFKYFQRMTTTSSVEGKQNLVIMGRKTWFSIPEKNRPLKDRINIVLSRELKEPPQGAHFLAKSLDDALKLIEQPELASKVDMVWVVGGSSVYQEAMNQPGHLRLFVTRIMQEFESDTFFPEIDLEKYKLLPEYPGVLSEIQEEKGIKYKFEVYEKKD
# Summary of the method: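 Partially purified rat liver DHFR, prepared by the Bertino and Fischer method, assayed spectrophotometrically at 340 nm. I50 is the final inhibitor concentration that cuts the reaction rate to 50% of the uninhibited rate. […] Inhibitors were dissolved in 0.1 M HCl or 95% ethanol.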
# [2] = test system: Mus musculus; test: (§1) Mean of weight gain from day 0 to day 24 at a dose of 3.125 mg/kg/day of compound; format: functional; design: unit not given here
# Summary of the method: (§2)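 M5076 reticulum cell sarcoma: 10⁶ cells implanted im into the left leg of female BDF₁ mice (groups of five) on day 0. Drug in 10–20% DMSO in arachis oil was given ip daily on days 1–17. Weight change is the mean weight gain from day 0 to day 24.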
# [3] = test system: Mus musculus; test: Tumor volume in 20 days after tumor implantation at a dose of 6.25 mg/kg/day of compound; format: functional
# Summary of the method: (§3)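 10⁶ M5076 reticulum cell sarcoma cells were injected im into the left leg of female BDF₁ mice, five per group, on day 0. Compound in 10–20% DMSO/arachis oil was dosed ip daily on days 1–17. Tumor volumes (mm³) were recorded on days 12, 16, 20 and 24 after implantation, with NM marking a tumor that could not be measured.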
# [4] = test system: Mus musculus; test: Ratio of tumor volume of test(T) animals compared to control(C) animals x 100 T/C(%)] at a dose of 12.50 mg/kg/day; format: functional
# Summary of the method: (§4)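 M5076 reticulum cell sarcoma: 10⁶ cells implanted im into the left leg of female BDF₁ mice (groups of five) on day 0. Treatment was ip, daily on days 1–17, in 10–20% DMSO in arachis oil. T/C% is treated tumor volume over control tumor volume × 100.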
# [5] = test system: Mus musculus; test: Tumor volume in 24 days after tumor implantation at a dose of 12.5 mg/kg/day; format: functional; summary of the method: as §3
# [6] = test system: Mus musculus; test: Mean of weight gain from day 0 to day 24 at a dose of 6.25 mg/kg/day; format: functional; design: unit not given here; summary of the method: as §2
# [7] = test system: Mus musculus; test: Tumor volume in 24 days after tumor implantation at a dose of 25 mg/kg/day of compound; format: functional; summary of the method: as §3
# [8] = test system: Mus musculus; test: Tumor volume in 16 days after tumor implantation at a dose of 50 mg/kg/day of compound; NM=Tumor not measurable; format: functional, organism-based; summary of the method: as §3
# [9] = test system: Mus musculus; test: Tumor volume in 20 days after tumor implantation at a dose of 3.125 mg/kg/day; format: functional; summary of the method: as §3
# [10] = test system: Mus musculus; test: Tumor volume in 24 days after tumor implantation at a dose of 6.25 mg/kg/day; format: functional; summary of the method: as §3
# [11] = test system: Mus musculus; test: Ratio of tumor volume of test(T) animals compared to control(C) animals x 100 T/C(%)] at a dose of 25 mg/kg/day; format: functional; summary of the method: as §4
# [12] = test system: Mus musculus; test: Tumor volume in 24 days after tumor implantation at a dose of 3.125 mg/kg/day; format: functional; summary of the method: as §3
# [13] = test system: Mus musculus; test: Ratio of tumor volume of test(T) animals compared to control(C) animals x 100 T/C(%)] at a dose of 3.125 mg/kg/day; format: functional; summary of the method: as §4
# [14] = test system: Mus musculus; test: Mean of weight gain from day 0 to day 24 at a dose of 25 mg/kg/day of compound; format: functional; design: unit not given here; summary of the method: as §2
# [15] = test system: Mus musculus; test: Mean of weight gain from day 0 to day 24 at a dose of 12.5 mg/kg/day of compound; format: functional; design: unit not given here; summary of the method: as §2
# [16] = test system: Mus musculus; test: Ratio of tumor volume of test(T) animals compared to control(C) animals x 100 T/C(%)] at a dose of 6.25 mg/kg/day; format: functional; summary of the method: as §4
# [17] = test system: Mus musculus; test: Tumor volume in 16 days after tumor implantation at a dose of 3.125 mg/kg/day of compound; format: functional; summary of the method: as §3
# [18] = test system: Mus musculus; test: as §1; format: functional; summary of the method: as §2
# [19] = test system: Mus musculus; test: Ratio of tumor volume of test(T) animals compared to control(C) animals x 100 T/C(%)] at a dose of 3.125 mg/kg/day of compound; maximal activity for this system.; format: organism-based; details: in vivo; summary of the method: as §4
# [20] = test system: Mus musculus; test: Number of survivors treated on day 24 at a dose of 25 mg/kg/day of compound expressed as ratio of (test/control); none of them survived(0/5); format: functional
# [21] = test system: Mus musculus; test: Tumor volume in 20 days after tumor implantation at a dose of 3.125 mg/kg/day of compound; NM=tumor not measureable; format: functional, organism-based; summary of the method: as §3
# [22] = test system: Mus musculus; test: Tumor volume in 24 days after tumor implantation at a dose of 3.125 mg/kg/day of compound; NM=tumor not measureable; format: functional, organism-based; summary of the method: as §3
# [23] = test system: Mus musculus; test: Number of survivors versus treated on day 24 at a dose of 12.5 mg/kg/day of compound; none of them survived(0/5); format: functional
# [24] = test system: Mus musculus; test: Number of survivors versus treated on day 24 at a dose of 6.25 mg/kg/day of compound; none of them survived(0/5); format: functional
# [25] = test system: Mus musculus; test: Tumor volume in 12 days after tumor implantation at a dose of 3.125 mg/kg/day of compound; NM=tumor not measureable.; format: functional, organism-based; summary of the method: as §3
# [26] = test system: Mus musculus; test: Tumor volume in 16 days after tumor implantation at a dose of 3.125 mg/kg/day of compound; NM=tumor not measureable; format: functional, organism-based; summary of the method: as §3
# [27] = test system: Mus musculus; test: Mean of weight gain from day 0 to day 24 at a dose of 3.125 mg/kg/day of compound (maximum activity noticed); format: functional; summary of the method: as §2
# [28] = test system: Mus musculus; test: Number of survivors versus treated on day 24 at a dose of 12.5 mg/kg/day of compound; Tumor not measurable; format: functional, organism-based
# [29] = test system: Mus musculus; test: Number of survivors versus treated on day 24 at a dose of 6.25 mg/kg/day of compound; Tumor not measurable; format: functional, organism-based
compound,measurement,setting,value
CCc1nc(N)nc(N)c1-c1ccc(N(C)Cc2ccccc2)c(N)c1,IC50,[1],0.1 µM
CCc1nc(N)nc(N)c1-c1ccc(N2CCNCC2)c(N)c1,IC50,[1],> 25 µM
CCc1nc(N)nc(N)c1-c1ccc(N2CCNCC2)c([N+](=O)[O-])c1,IC50,[1],3.1 µM
CCc1nc(N)nc(N)c1-c1ccc(N2CCCCC2)c(N)c1,IC50,[1],> 25 µM
CCc1nc(N)nc(N)c1-c1ccc(NC)c([N+](=O)[O-])c1,Weight change,[2],4.3
same,Tumor volume,[3],640 mm**3
same,Antitumor activity,[4],20%
same,Tumor volume,[5],462 mm**3
same,Weight change,[6],3.3
same,Tumor volume,[7],220 mm**3
same,Tumor volume,[8],Not measurable
same,Tumor volume,[9],822 mm**3
same,Tumor volume,[10],805 mm**3
same,Antitumor activity,[11],10%
same,Tumor volume,[12],1407 mm**3
same,Antitumor activity,[13],61%
same,Weight change,[14],2.1
same,Weight change,[15],2.1
same,Antitumor activity,[16],35%
CCc1nc(N)nc(N)c1-c1ccc(NCc2ccccc2)c([N+](=O)[O-])c1,Weight change,[2],2.2
same,Tumor volume,[3],301 mm**3
same,Antitumor activity,[4],21%
same,Tumor volume,[5],586 mm**3
same,Weight change,[6],2.1
same,Tumor volume,[9],443 mm**3
same,Tumor volume,[10],932 mm**3
same,Antitumor activity,[11],<8%
same,Tumor volume,[12],1454 mm**3
same,Antitumor activity,[13],53%
same,Weight change,[14],1.7
same,Weight change,[15],1.6
same,Antitumor activity,[16],34%
CCc1nc(N)nc(N)c1-c1ccc(N2CCN(C)CC2)c(N)c1,IC50,[1],> 25 µM
CCc1nc(N)nc(N)c1-c1ccc(NCc2ccc(C(F)(F)F)cc2)c([N+](=O)[O-])c1,Weight change,[2],3.4
same,Antitumor activity,[4],12%
same,Tumor volume,[5],265 mm**3
same,Weight change,[6],2.3
same,Tumor volume,[17],291 mm**3
same,Tumor volume,[9],627 mm**3
same,Tumor volume,[10],454 mm**3
same,Antitumor activity,[11],<8%
same,Tumor volume,[12],948 mm**3
same,Antitumor activity,[13],40%
same,Weight change,[14],6.2
same,Weight change,[15],2
same,Antitumor activity,[16],20%
CCc1nc(N)nc(N)c1-c1ccc(NCc2ccc(Cl)cc2)c([N+](=O)[O-])c1,Weight change,[2],3.2
same,Antitumor activity,[4],13%
same,Tumor volume,[5],380 mm**3
same,Weight change,[6],3.3
same,Tumor volume,[9],552 mm**3
same,Tumor volume,[10],597 mm**3
same,Tumor volume,[12],873 mm**3
same,Antitumor activity,[13],29%
same,Weight change,[15],2.9
same,Antitumor activity,[16],20%
CCc1nc(N)nc(N)c1-c1ccc(N2CCCC2)c(N)c1,IC50,[1],> 25 µM
CCc1nc(N)nc(N)c1-c1ccc(N2CCN(C)CC2)c([N+](=O)[O-])c1,IC50,[1],3.9 µM
CCc1nc(N)nc(N)c1-c1ccc(N(C)C2CCCCC2)c(N)c1,IC50,[1],8.5 µM
CCc1nc(N)nc(N)c1-c1ccc([N+](=O)[O-])c(NCc2ccccc2)c1,IC50,[1],9.2 µM
CCc1nc(N)nc(N)c1-c1ccc(Cl)c([N+](=O)[O-])c1,IC50,[1],0.08 µM
CCc1nc(N)nc(N)c1-c1ccc(N2CCCC2)c([N+](=O)[O-])c1,IC50,[1],1.7 µM
CCc1nc(N)nc(N)c1-c1ccc(NCc2ccc(F)cc2)c([N+](=O)[O-])c1,Antitumor activity,[4],17%
same,Tumor volume,[5],386 mm**3
same,Weight change,[6],2.5
same,Tumor volume,[17],337 mm**3
same,Weight change,[18],3.8
same,Tumor volume,[9],539 mm**3
same,Tumor volume,[10],448 mm**3
same,Antitumor activity,[11],<8%
same,Tumor volume,[12],1555 mm**3
same,Antitumor activity,[13],68%
same,Weight change,[14],4.3
same,Weight change,[15],2
same,Antitumor activity,[16],20%
CCc1nc(N)nc(N)c1-c1ccc(N(C)C)cc1,IC50,[1],6.2 µM
Cc1nc(N)nc(N)c1-c1ccc(Cl)c(Cl)c1 [METOPRINE],T/C,[19],< 8%
same,Survivors,[20],0
same,Tumor volume,[21],Not measurable
same,Tumor volume,[22],Not measurable
same,Survivors,[23],0
same,Survivors,[24],0
same,Tumor volume,[25],Not measurable
same,Tumor volume,[26],Not measurable
same,Weight change,[27],4.9
CCc1nc(N)nc(N)c1-c1ccc(N(CC)Cc2ccccc2)c(N)c1,IC50,[1],4 µM
CCc1nc(N)nc(N)c1-c1ccc(NCc2ccc(OC)cc2)c([N+](=O)[O-])c1,IC50,[1],0.02 µM
same,Weight change,[2],4.1
same,Tumor volume,[3],416 mm**3
same,Antitumor activity,[4],21%
same,Tumor volume,[5],636 mm**3
same,Weight change,[6],3.6
same,Tumor volume,[17],306 mm**3
same,Tumor volume,[9],831 mm**3
same,Tumor volume,[10],875 mm**3
same,Antitumor activity,[11],<8%
same,Tumor volume,[12],1482 mm**3
same,Antitumor activity,[13],50%
same,Weight change,[14],0.2
same,Weight change,[15],2.3
same,Antitumor activity,[16],30%
CCc1nc(N)nc(N)c1-c1ccc([N+](=O)[O-])c(N(C)Cc2ccccc2)c1,IC50,[1],0.44 µM
CCc1nc(N)nc(N)c1-c1ccc(N2CCOCC2)c(N)c1,IC50,[1],> 25 µM
CCc1nc(N)nc(N)c1-c1ccc(N(CC)Cc2ccccc2)c([N+](=O)[O-])c1,Weight change,[2],2.3
same,Tumor volume,[3],492 mm**3
same,Antitumor activity,[4],12%
same,Tumor volume,[5],316 mm**3
same,Weight change,[6],1.6
same,Survivors,[28],Not measurable
same,Survivors,[29],Not measurable
same,Tumor volume,[9],698 mm**3
same,Tumor volume,[10],854 mm**3
same,Antitumor activity,[11],<8%
same,Tumor volume,[12],1375 mm**3
same,Antitumor activity,[13],50%
same,Weight change,[14],0.8
same,Weight change,[15],1.1
same,Antitumor activity,[16],31%
CCc1nc(N)nc(N)c1-c1ccc(N(C)C)c(N)c1,IC50,[1],67 µM
CCc1nc(N)nc(N)c1-c1ccc(N2CCOCC2)c([N+](=O)[O-])c1,IC50,[1],8 µM
CCc1nc(N)nc(N)c1-c1ccc(NCc2ccc(OC)c(OC)c2)c([N+](=O)[O-])c1,Weight change,[2],1
same,Weight change,[6],0.9
same,Tumor volume,[10],324 mm**3
same,Tumor volume,[12],371 mm**3
same,Antitumor activity,[13],10%
same,Antitumor activity,[16],9%
